Test results from ChEMBL document CHEMBL4425122, “Discovery of 1-(1H-Pyrazolo[4,3-c]pyridin-6-yl)urea Inhibitors of Extracellular Signal-Regulated Kinase (ERK) for the Treatment of Cancers” (J Med Chem, 2016).
Converted amounts (≈) assume the structure as drawn.

Experiments:
[1] = target: Voltage-gated inwardly rectifying potassium channel KCNH2 (Homo sapiens, UniProt Q12809); experiment: Inhibition of human ERG
Cytochrome P450 3A4 = Cytochrome P450 3A4 (Homo sapiens, UniProt P08684); experiment: Inhibition of CYP3A4 (unknown origin); type: ADME
[2] = Inhibition of ERK in human A375SM cells harboring BRAF V600E mutant assessed as inhibition of RSK phosphorylation measured after 4 hrs by mesoscale electrochemiluminescent sandwich assay; type: cell-based; conditions: A375-SM
Summary of the method: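 A375SM (BRAF V600E melanoma) cells, 10,000 per well, treated 4 h; lysed 20 min at 4 °C in Tris/NaCl/EGTA/EDTA/Triton/NaF buffer with protease and phosphatase inhibitors. Lysate captured with biotin anti-RSK1 on streptavidin MSD plate, detected with SULFO-TAG anti-pRSK (pThr359/Ser363) overnight at 4 °C; electrochemiluminescence read. IC50 from 11-point titration.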

[3] = target: Mitogen-activated protein kinase 1 (Homo sapiens, UniProt P28482); experiment: Inhibition of human ERK2 preincubated for 15 mins followed by addition of IMAP peptide substrate and ATP measured after 60 mins by IMAP-FP assay
Summary of the method: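 Final: 0.5 nM hERK2, 900 nM unlabeled + 80 nM labeled peptide, 30 µM ATP; 60 min, quenched with IMAP beads in binding buffer with 24 mM NaCl, read by fluorescence polarization after 60 min.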

[4] = target: Mitogen-activated protein kinase 1 (Mus musculus, UniProt P63085); experiment: Inhibition of mouse ERK2 preincubated for 15 mins followed by addition of IMAP peptide substrate and ATP measured after 60 mins by IMAP-FP assay
[5] = Solubility in human FaSSIF at pH 6.5; type: physicochemical
Summary of the method: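 Solubility measured in human fasted-state simulated intestinal fluid at pH 6.5.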

[6] = Inhibition of ERK (unknown origin) assessed as inhibition of RSK phosphorylation; set-up: species or system Homo sapiens
A375-SM = experiment: Antiproliferative activity against human A375SM cells harboring BRAF V600E mutant measured after 96 hrs by Cell Titer-Glo assay; type: functional, cell-based
Summary of the method: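 Cells in DMEM/10 mM HEPES/10% FBS added after compound, incubated 96 h at 37 °C, 5% CO2; equilibrated 15 min at room temperature, viability by CellTiter-Glo luminescence. IC50 from 10-point, 3-fold titration curves.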

Chain of Mitogen-activated protein kinase 1 (Homo sapiens, UniProt P28482) (P28482 whole entry): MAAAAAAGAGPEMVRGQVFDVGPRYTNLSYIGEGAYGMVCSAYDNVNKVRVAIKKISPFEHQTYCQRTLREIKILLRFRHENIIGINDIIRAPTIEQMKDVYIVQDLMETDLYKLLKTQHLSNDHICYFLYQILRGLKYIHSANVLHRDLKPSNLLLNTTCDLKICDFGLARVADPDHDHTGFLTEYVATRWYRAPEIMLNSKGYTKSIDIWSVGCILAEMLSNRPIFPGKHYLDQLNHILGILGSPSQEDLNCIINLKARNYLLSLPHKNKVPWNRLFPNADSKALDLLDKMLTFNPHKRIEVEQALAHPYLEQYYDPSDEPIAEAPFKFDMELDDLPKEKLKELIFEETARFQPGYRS
Chain of Voltage-gated inwardly rectifying potassium channel KCNH2 (Q12809 whole entry): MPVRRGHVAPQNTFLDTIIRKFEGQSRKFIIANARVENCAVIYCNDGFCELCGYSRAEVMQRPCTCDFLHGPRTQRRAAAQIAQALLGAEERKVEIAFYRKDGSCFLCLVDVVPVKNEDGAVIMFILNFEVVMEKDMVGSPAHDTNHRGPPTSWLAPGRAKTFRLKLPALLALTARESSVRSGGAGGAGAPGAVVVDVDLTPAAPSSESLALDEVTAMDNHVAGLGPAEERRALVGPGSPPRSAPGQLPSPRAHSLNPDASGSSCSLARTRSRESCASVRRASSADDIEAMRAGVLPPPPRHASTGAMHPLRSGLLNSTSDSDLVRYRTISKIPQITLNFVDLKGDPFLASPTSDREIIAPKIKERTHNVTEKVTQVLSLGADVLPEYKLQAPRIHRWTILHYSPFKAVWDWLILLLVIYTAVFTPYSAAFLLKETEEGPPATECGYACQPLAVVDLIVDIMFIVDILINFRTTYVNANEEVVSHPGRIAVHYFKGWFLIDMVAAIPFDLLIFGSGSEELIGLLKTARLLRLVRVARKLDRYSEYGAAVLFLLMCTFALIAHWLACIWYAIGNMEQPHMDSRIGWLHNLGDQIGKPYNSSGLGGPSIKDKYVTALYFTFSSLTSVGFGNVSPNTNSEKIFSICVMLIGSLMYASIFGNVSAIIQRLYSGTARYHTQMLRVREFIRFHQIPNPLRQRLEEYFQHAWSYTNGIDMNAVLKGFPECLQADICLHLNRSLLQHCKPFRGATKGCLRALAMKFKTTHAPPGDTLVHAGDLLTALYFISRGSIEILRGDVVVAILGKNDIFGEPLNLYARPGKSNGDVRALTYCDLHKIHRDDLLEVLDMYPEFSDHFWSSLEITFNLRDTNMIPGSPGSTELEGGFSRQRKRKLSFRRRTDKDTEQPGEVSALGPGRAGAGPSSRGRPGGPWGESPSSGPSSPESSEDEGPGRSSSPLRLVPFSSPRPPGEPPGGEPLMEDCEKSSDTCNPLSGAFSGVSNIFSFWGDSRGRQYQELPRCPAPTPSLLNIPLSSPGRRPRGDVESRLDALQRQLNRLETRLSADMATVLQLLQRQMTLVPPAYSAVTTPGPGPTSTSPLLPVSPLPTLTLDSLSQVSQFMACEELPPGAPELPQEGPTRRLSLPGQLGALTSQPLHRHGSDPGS
Chain of Cytochrome P450 3A4 (P08684 whole entry): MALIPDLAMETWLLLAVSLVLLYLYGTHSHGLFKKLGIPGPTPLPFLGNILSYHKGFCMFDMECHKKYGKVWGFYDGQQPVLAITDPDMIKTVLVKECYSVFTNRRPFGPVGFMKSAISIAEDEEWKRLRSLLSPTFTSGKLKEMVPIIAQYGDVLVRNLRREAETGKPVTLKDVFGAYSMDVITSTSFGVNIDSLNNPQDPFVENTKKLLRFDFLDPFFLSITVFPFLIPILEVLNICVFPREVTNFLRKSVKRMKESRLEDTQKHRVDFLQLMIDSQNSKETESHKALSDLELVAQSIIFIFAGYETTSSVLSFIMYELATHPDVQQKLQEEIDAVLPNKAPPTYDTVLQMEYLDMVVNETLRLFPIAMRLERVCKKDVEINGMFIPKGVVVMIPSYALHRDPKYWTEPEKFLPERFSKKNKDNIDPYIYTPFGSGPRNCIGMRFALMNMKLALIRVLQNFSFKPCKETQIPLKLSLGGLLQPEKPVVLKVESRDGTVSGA
Chain of Mitogen-activated protein kinase 1 (Mus musculus, UniProt P63085) (P63085 whole entry): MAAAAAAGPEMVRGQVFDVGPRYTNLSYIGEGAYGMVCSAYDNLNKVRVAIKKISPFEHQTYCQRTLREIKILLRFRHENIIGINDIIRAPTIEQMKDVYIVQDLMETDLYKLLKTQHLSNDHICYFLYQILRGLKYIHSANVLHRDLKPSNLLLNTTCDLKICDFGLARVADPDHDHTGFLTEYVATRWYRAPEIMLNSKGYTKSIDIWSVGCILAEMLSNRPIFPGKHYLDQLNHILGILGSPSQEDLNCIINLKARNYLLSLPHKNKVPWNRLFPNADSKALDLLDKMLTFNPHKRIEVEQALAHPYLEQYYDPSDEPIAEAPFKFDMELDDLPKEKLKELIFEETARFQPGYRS

With `Cc1cc(-c2n[nH]c3cc(NC(=O)N[C@H](C)c4ccccc4)ncc23)cc(C)n1` the IC50 [1] was > 20000 nM, the IC50 (Cytochrome P450 3A4) was 780 nM and the IC50 [2] was 130 nM. It also gave an IC50 [3] of 0.3 nM.

For `Cc1cc(-c2n[nH]c3cc(NS(=O)(=O)NCc4ccccc4)ncc23)ccn1`, the IC50 [3] was 2400 nM.

With `Cc1cc(-c2n[nH]c3cc(NC(=O)OCc4ccccc4)ccc23)ccn1` the IC50 [4] was > 3000 nM.

`CCCc1n[nH]c2cc(NC(=O)N[C@H](C)c3ccccc3)ncc12` showed an IC50 [2] of 350 nM and an IC50 [3] of 2 nM.

With `O=C(Nc1ccc2[nH]nc(-c3ccncc3)c2c1)[C@@H]1CCN(CC(=O)N2CCN(c3ccc(-c4ncccn4)cc3)CC2)C1` the solubility [5] was 38 µM (≈ 22.3 µg/mL), the IC50 [6] was 57 nM and the IC50 (A375-SM) was 39 nM.
